Reference: ChEMBL document CHEMBL4732199, “Potent and orally bioavailable CDK8 inhibitors: Design, synthesis, structure-activity relationship analysis and biological evaluation” (Eur J Med Chem, 2021)
pIC50, pKi: −log10 of the molar value. One block for each compound: values may come before it. Active and inactive are the calls of the source. The rule behind the calls is not given here.

Tests used:
[1] = system: MV4-11; assay: Growth inhibition of human MV4-11 cells after 72 hrs by resazurin staining based assay; format: functional
Procedure, shortened: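 MV4-11 leukaemia cells grown in medium with 10% FBS at 37 °C, 5% CO2. Growth was read by a 72-h resazurin viability assay. GI50 was obtained by nonlinear regression and reported as mean ± standard deviation of at least two replicates.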

[2] = biological target: CDK8/Cyclin C (Homo sapiens, UniProt P49336); assay: Inhibition of CDK8/cyclin C (unknown origin) using RBER-IRStide as substrate incubated for 60 mins in presence of [gamma33P]ATP by scintillation counting method; format: protein-complex assay
[3] = system: MDA-MB-231; assay: Growth inhibition human MDA-MB-231 cells after 72 hrs by resazurin or MTT assay; format: functional
Procedure, shortened: (§1)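 Tumour cell lines kept in RPMI-1640, DMEM or MEM with 10% FBS at 37 °C, 5% CO2, mycoplasma-free. Exposure lasted 72 h. Viability was read by MTT for adherent solid-tumour lines and by resazurin for suspension leukaemia lines. GI50 came from nonlinear regression, given as mean ± standard deviation of at least two replicates unless stated otherwise.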

[4] = biological target: CDK18/Cyclin Y (Homo sapiens) (UniProt Q07002+Q8ND76); assay: Inhibition of CDK18/Cyclin Y (unknown origin) at 1 uM; format: protein-complex assay
Procedure, shortened: (§2)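 Residual activity of each kinase with compound at 1 µM, measured in a contracted radioisotope-based kinase profiling assay and expressed as % kinase activity remaining.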

[5] = system: Glycogen synthase kinase-3 alpha (Homo sapiens), P49840 [UNDEFINED MUTATION]; assay: Inhibition of human GSKalpha S449A mutant (2 to 3nd residues) at 1 uM using YRRAAVPPSPSLSRHSSPHQS(p) EDEEE as substrate incubated for 40 mins in presence of [gamma-33P]-ATP by scintillation counting method relative to control
Procedure, shortened: (§3)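 Single-point screen of residual kinase activity (%) at 1 µM compound. Run as a contract radiometric [γ-33P]-ATP kinase assay, either the KinaseProfiler service or the HotSpot assay. ATP was set at the experimentally determined Km(ATP) of each kinase.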

[6] = biological target: CDK17/Cyclin-Y (Homo sapiens) (UniProt Q00537+Q8ND76); assay: Inhibition of CDK17/Cyclin Y (unknown origin) at 1 uM; format: protein-complex assay; procedure, shortened: as §2
[7] = Inhibition of CYP4501A in human liver microsomes using ethoxyresorufin O-deethylation as substrate by LC-MS/MS analysis
[8] = biological target: Cyclin-dependent kinase 4/cyclin D1 (Homo sapiens) (UniProt P11802+P24385); assay: Inhibition of CDK4/cyclin-D1 (unknown origin) at 1 uM; format: protein-complex assay; procedure, shortened: as §2
[9] = system: HCT-116; assay: Growth inhibition human HCT-116 cells after 72 hrs by resazurin or MTT assay; format: functional; procedure, shortened: as §1
[10] = system: Glycogen synthase kinase-3 beta (Homo sapiens), P49841 [UNDEFINED MUTATION]; assay: Inhibition of human GSKbeta H350L mutant (2 to 3nd residues) at 1 uM using YRRAAVPPSPSLSRHSSPHQS(p) EDEEE as substrate incubated for 40 mins in presence of [gamma-33P]-ATP by scintillation counting method relative to control; procedure, shortened: as §3
[11] = biological target: CDK9/cyclin T1 (Homo sapiens) (UniProt O60563+P50750); assay: Inhibition of CDK9/Cyclin T1 (unknown origin) at 1 uM relative to control; format: protein-complex assay; procedure, shortened: as §2
[12] = biological target: Cyclin-Y/Cyclin-dependent kinase 16 (Homo sapiens) (UniProt Q00536+Q8ND76); assay: Inhibition of CDK16/Cyclin Y (unknown origin) at 1 uM; format: protein-complex assay; procedure, shortened: as §2
[13] = biological target: T1, Cyclin-dependent kinase 5/CDK5 activator 1 (Homo sapiens) (UniProt Q00535+Q15078); assay: Inhibition of CDK5/p35 (unknown origin) at 1 uM; format: protein-complex assay; procedure, shortened: as §2
[14] = Growth inhibition human WI38 cells after 72 hrs by resazurin or MTT assay; format: cell-based; conditions: WI-38 cells
[15] = biological target: Glycogen synthase kinase-3 alpha (Homo sapiens, UniProt P49840); assay: Inhibition of human GSKalpha S449A mutant (2 to 3nd residues) using YRRAAVPPSPSLSRHSSPHQS(p) EDEEE as substrate incubated for 40 mins in presence of [gamma-33P]-ATP by scintillation counting method
Procedure, shortened: (§4)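 Outsourced radioisotope (HotSpot) kinase assay run by a contract lab, with ATP at the kinase's Km(ATP). The IC50 was converted to an apparent Ki by the Cheng-Prusoff equation, Ki = IC50/(1+[ATP]/Km(ATP)), using the experimentally determined Km(ATP).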

[16] = system: T47D; assay: Growth inhibition human T47D cells after 72 hrs by resazurin or MTT assay; format: functional; procedure, shortened: as §1
[17] = system: U-937; assay: Growth inhibition human U-937 cells after 72 hrs by resazurin or MTT assay; format: functional; procedure, shortened: as §1
[18] = system: COLO 205; assay: Growth inhibition human COLO 205 cells after 72 hrs by resazurin or MTT assay; format: functional; procedure, shortened: as §1
[19] = system: MOLM-13; assay: Growth inhibition human MOLM-13 cells after 72 hrs by resazurin or MTT assay; format: functional; procedure, shortened: as §1
[20] = biological target: T1, Cyclin-dependent kinase 5/CDK5 activator 1 (Homo sapiens); assay: Inhibition of CDK5/p25 (unknown origin) at 1 uM; format: protein-complex assay; procedure, shortened: as §2
[21] = system: HT-29; assay: Growth inhibition human HT-29 cells after 72 hrs by resazurin or MTT assay; format: functional; procedure, shortened: as §1
[22] = system: MCF7; assay: Growth inhibition human MCF7 cells after 72 hrs by resazurin or MTT assay; format: functional; procedure, shortened: as §1
[23] = biological target: Glycogen synthase kinase-3 beta (Homo sapiens, UniProt P49841); assay: Inhibition of human GSKbeta H350L mutant (2 to 3nd residues) using YRRAAVPPSPSLSRHSSPHQS(p) EDEEE as substrate incubated for 40 mins in presence of [gamma-33P]-ATP by scintillation counting method; procedure, shortened: as §4
[24] = biological target: CDK3/Cyclin E (Homo sapiens) (UniProt P24864+Q00526); assay: Inhibition of CDK3/cyclin-E (unknown origin) at 1 uM; format: protein-complex assay; procedure, shortened: as §2
[25] = biological target: Cyclin-dependent kinase 1/cyclin B1 (Homo sapiens) (UniProt P06493+P14635); assay: Inhibition of CDK1/cyclin-B (unknown origin) at 1 uM relative to control; format: protein-complex assay; procedure, shortened: as §2
[26] = biological target: T2, Protein kinase C theta type (Homo sapiens, UniProt Q04759); assay: Inhibition of human full length PKCtheta at 1 uM using histone H1 as substrate incubated for 40 mins in presence of [gamma-33P]-ATP by scintillation counting method relative to control; procedure, shortened: as §3
[27] = system: MDA-MB-453; assay: Growth inhibition human MDA-MB-453 cells after 72 hrs by resazurin or MTT assay; format: functional; procedure, shortened: as §1
[28] = biological target: CDK2/Cyclin A2 (Homo sapiens) (UniProt P24941+P20248); assay: Inhibition of CDK2/cyclin-A (unknown origin) at 1 uM; format: protein-complex assay; procedure, shortened: as §2
[29] = system: PANC-1; assay: Growth inhibition human PANC-1 cells after 72 hrs by resazurin or MTT assay; format: functional; procedure, shortened: as §1
[30] = biological target: T2, Protein kinase C theta type; assay: Inhibition of human full length PKCtheta using histone H1 as substrate incubated for 40 mins in presence of [gamma-33P]-ATP by scintillation counting method
Procedure, shortened: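 IC50 measured in a contracted radiometric kinase assay with ATP at the experimentally determined Km(ATP) of each kinase. Apparent Ki was derived by Cheng-Prusoff: Ki = IC50/(1+[ATP]/Km(ATP)).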

[31] = system: A2780; assay: Growth inhibition human A2780 cells after 72 hrs by resazurin or MTT assay; format: functional; procedure, shortened: as §1
[32] = biological target: CDK6/cyclin D3 (Homo sapiens) (UniProt P30281+Q00534); assay: Inhibition of CDK6/cyclin-D3 (unknown origin) at 1 uM; format: protein-complex assay; procedure, shortened: as §2
[33] = biological target: CDK7/Cyclin H/MNAT1 (Homo sapiens) (UniProt P51946+P50613+P51948); assay: Inhibition of CDK7/cyclin H/MNAT1 (unknown origin) at 1 uM; format: protein-complex assay; procedure, shortened: as §2
[34] = biological target: Cyclin-dependent kinase 14/Cyclin-Y (Homo sapiens) (UniProt O94921+Q8ND76); assay: Inhibition of CDK14/Cyclin Y (unknown origin) at 1 uM; format: protein-complex assay; procedure, shortened: as §2

CDK8/Cyclin C, sequence (P49336 whole entry): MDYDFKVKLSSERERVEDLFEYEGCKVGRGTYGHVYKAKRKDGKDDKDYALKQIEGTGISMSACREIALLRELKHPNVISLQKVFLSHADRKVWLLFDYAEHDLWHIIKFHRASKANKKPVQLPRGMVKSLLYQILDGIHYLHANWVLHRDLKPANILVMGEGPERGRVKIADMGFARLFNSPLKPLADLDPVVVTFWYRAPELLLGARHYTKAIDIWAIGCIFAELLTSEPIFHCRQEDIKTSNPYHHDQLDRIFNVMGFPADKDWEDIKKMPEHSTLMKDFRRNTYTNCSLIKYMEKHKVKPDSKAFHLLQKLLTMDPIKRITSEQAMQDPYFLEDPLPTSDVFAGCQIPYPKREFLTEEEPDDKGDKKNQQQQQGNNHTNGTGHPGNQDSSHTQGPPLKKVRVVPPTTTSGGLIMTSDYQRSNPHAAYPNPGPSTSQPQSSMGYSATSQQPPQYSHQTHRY
CDK8/Cyclin C, sequence (P24863 whole entry, further chain): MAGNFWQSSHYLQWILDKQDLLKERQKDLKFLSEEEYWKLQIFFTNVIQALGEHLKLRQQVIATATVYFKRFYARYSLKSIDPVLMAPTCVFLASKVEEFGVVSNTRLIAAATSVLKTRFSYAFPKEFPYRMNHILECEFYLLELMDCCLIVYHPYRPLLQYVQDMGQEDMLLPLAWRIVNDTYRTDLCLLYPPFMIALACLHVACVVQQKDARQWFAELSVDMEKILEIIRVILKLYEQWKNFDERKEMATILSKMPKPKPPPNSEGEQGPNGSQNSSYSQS
T1 sequence (Q00535 whole entry): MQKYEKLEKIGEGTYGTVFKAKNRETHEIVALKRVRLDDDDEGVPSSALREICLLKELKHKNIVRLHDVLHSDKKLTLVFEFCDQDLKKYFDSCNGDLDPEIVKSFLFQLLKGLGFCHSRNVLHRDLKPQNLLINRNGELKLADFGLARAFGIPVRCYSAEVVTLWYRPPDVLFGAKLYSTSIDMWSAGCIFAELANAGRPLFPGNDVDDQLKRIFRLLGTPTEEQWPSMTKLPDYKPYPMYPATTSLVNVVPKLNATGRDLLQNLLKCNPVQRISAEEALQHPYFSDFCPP
T1 sequence (Q15078 99-307 partner limits assumed): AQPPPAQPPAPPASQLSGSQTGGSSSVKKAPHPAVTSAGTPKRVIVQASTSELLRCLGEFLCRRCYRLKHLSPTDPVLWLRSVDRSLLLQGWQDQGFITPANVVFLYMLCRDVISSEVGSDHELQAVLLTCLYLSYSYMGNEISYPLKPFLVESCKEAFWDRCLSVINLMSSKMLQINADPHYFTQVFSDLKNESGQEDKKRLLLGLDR
CDK17/Cyclin-Y (Homo sapiens), sequence (Q00537 whole entry): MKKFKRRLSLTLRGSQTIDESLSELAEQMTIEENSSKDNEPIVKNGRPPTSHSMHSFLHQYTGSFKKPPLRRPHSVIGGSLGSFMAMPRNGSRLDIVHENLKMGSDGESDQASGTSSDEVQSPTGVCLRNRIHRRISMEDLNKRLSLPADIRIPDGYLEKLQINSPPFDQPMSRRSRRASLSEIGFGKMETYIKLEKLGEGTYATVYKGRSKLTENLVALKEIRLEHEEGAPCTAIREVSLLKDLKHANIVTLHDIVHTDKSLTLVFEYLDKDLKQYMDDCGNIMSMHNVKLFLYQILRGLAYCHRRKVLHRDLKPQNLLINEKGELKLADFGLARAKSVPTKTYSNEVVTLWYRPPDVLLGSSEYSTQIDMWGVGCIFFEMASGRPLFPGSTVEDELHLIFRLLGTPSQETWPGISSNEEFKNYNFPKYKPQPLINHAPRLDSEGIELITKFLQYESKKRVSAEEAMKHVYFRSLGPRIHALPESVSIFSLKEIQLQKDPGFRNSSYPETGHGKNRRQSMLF
CDK17/Cyclin-Y (Homo sapiens), sequence (Q8ND76 2-341 partner limits assumed): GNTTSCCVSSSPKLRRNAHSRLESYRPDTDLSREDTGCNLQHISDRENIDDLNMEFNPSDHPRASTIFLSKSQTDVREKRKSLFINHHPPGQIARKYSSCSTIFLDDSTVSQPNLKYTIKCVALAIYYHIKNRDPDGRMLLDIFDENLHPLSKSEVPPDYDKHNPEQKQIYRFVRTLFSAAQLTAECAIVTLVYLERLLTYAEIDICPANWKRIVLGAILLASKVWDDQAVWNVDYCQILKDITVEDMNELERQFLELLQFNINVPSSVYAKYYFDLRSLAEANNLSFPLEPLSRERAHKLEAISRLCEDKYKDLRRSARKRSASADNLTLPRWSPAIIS
Cyclin-dependent kinase 1/cyclin B1 (Homo sapiens), sequence (P06493 whole entry, looked up): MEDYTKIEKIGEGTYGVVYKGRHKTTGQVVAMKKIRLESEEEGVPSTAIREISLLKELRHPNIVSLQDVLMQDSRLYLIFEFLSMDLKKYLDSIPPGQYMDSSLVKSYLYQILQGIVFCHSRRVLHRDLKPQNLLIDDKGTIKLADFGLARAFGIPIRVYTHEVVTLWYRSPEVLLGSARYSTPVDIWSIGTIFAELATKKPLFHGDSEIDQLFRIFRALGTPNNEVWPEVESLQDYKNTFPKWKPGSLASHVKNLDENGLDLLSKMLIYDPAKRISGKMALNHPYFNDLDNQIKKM
Cyclin-dependent kinase 1/cyclin B1 (Homo sapiens), sequence (P14635 whole entry, looked up): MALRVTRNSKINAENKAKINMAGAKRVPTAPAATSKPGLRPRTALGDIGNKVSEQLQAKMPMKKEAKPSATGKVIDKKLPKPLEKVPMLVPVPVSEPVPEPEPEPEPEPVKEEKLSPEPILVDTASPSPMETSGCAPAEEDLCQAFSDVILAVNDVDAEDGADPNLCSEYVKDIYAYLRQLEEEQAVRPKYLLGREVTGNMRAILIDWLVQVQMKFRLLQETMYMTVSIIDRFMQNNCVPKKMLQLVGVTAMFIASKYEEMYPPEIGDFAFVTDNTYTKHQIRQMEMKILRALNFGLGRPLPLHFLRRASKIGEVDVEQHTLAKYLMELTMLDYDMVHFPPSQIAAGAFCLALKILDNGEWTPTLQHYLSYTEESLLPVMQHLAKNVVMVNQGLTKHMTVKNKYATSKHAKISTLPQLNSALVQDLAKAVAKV
CDK3/Cyclin E (Homo sapiens), sequence (P24864 whole entry, looked up): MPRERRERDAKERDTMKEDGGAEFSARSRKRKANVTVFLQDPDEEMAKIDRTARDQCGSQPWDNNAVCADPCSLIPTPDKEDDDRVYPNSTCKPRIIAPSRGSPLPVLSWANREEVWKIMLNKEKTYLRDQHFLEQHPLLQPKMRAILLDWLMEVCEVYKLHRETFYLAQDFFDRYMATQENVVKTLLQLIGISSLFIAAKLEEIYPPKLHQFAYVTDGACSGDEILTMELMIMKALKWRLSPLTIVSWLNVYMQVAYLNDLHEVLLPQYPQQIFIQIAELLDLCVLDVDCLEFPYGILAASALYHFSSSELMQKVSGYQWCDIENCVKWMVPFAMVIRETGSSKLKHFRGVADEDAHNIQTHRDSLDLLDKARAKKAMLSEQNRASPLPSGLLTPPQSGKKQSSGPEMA
CDK3/Cyclin E (Homo sapiens), sequence (Q00526 whole entry, looked up): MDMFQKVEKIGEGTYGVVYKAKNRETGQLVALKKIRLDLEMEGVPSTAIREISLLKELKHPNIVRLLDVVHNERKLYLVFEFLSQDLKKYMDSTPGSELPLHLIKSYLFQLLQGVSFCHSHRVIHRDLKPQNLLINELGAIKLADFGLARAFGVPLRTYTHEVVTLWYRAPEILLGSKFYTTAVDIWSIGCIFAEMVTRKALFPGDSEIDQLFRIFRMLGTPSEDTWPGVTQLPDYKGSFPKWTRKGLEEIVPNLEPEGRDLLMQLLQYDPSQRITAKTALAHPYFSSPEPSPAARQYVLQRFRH
Glycogen synthase kinase-3 beta, sequence (P49841 whole entry): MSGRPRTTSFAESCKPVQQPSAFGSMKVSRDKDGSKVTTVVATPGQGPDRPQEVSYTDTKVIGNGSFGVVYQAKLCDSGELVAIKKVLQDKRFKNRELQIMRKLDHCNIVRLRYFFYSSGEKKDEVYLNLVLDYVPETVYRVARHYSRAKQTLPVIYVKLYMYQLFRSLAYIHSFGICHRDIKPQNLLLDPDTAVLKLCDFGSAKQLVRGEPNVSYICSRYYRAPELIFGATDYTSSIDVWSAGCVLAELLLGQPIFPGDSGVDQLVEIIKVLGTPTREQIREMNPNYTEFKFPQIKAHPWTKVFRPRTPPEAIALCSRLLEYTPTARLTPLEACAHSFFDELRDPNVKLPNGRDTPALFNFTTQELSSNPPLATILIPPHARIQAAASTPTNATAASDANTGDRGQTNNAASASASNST
Glycogen synthase kinase-3 beta (Homo sapiens), P49841 [UNDEFINED MUTATION], sequence (P49841 whole entry, looked up, stated change not applied): as the sequence (P49841 whole entry) above
Glycogen synthase kinase-3 alpha (Homo sapiens), P49840 [UNDEFINED MUTATION], sequence (P49840 whole entry, looked up, stated change not applied): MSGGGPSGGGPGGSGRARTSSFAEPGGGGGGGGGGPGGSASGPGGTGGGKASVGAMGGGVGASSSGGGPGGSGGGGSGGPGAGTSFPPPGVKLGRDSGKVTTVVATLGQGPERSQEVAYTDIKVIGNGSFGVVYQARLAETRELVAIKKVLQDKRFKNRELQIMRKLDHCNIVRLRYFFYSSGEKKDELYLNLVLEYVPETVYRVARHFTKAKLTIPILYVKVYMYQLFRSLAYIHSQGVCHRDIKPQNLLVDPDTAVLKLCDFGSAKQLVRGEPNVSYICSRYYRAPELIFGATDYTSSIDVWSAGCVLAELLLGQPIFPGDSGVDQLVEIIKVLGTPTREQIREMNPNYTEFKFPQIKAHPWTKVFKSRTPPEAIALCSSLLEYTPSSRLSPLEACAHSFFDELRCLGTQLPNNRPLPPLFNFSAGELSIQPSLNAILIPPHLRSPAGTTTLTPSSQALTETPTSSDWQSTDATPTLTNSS
Glycogen synthase kinase-3 alpha, sequence (P49840 whole entry): as the sequence (P49840 whole entry, looked up, stated change not applied) above

GI50 [1]: 7.55 µM | pKi [2]: 7.18
SMILES: O=C1NCCC12CCN(c1c(Cl)cncc1-c1cncc3ccccc13)CC2

GI50 [1]: 12.2 µM | pKi [2]: 6.15
SMILES: CC(C)(C)OC(=O)N1CCC(n2cc(-c3cncc(Cl)c3N3CCC4(CCNC4=O)CC3)cn2)CC1

GI50 [1]: 6.35 µM | pKi [2]: 7.62
SMILES: O=C1NCCC12CCN(c1c(Cl)cncc1-c1cccc3c1sc1ccccc13)CC2

GI50 [1]: 53.5 µM | pKi [2]: 6.86
SMILES: O=C1NCCC12CCN(c1c(Cl)cncc1-c1ccnc3ccccc13)CC2

GI50 [1]: 1.71 µM | pKi [2]: 6.17
SMILES: Cn1ncc2cc(Nc3cncc(Cl)c3N3CCC4(CCNC4=O)CC3)ccc21

GI50 [1]: 33.2 µM | pKi [2]: 7.59
SMILES: COc1ccc(-c2cncc(Cl)c2N2CCC3(CCNC3=O)CC2)c2ccccc12

GI50 [1]: 5.34 µM | pKi [2]: 6.46
SMILES: O=C1NCCC12CCN(c1c(Cl)cncc1-c1cnn(Cc3ccccc3)c1)CC2

The next lines start with the compound.

SMILES: O=C1NCCC12CCN(c1c(Cl)cncc1-c1cn(S(=O)(=O)c3ccccc3)c3ncccc13)CC2
GI50 [1]: 40.2 µM | pKi [2]: 5.89

SMILES: O=C1NCCC12CCN(c1c(Cl)cncc1-c1cn(S(=O)(=O)c3ccccc3)c3ccccc13)CC2
GI50 [1]: 28.4 µM | pKi [2]: 6.19

SMILES: O=C1NCCC12CCN(c1c(Cl)cncc1-c1c[nH]c3ccccc13)CC2
GI50 [1]: 8.77 µM | pKi [2]: 7.25

SMILES: O=C1NCCC12CCN(c1c(Cl)cncc1-c1cccc3ccccc13)CC2
GI50 [1]: 0.82 µM | pKi [2]: 7.80

SMILES: Cn1cc(-c2ccc(-c3cncc(Cl)c3-n3ccc(C(=O)O)c3)cc2)cn1
GI50 [1]: 87.1 µM | pKi [2]: 5.38

SMILES: O=C1NCCC12CCN(c1c(Cl)cncc1-c1cc3ccccc3s1)CC2
GI50 [3]: 34.2 µM | inhibition [4]: inactive | inhibition [5]: > 50% | inhibition [6]: inactive | pIC50 [7]: 4.78 | inhibition [8]: inactive | GI50 [9]: 42.7 µM | inhibition [10]: > 50% | inhibition [11]: inactive | inhibition [12]: inactive | inhibition [13]: inactive | GI50 at 72 h [14]: 35 µM | GI50 [1]: 0.58 µM | pKi [15]: 7.37 | GI50 [16]: 17.9 µM | pKi [2]: 7.85 | GI50 [17]: 2.69 µM | GI50 [18]: > 50 µM | GI50 [19]: 5.81 µM | inhibition [20]: inactive | GI50 [21]: 29.3 µM | GI50 [22]: > 50 µM | pKi [23]: 7.74 | inhibition [24]: inactive | inhibition [25]: inactive | inhibition [26]: > 50% | GI50 [27]: 17.4 µM | inhibition [28]: inactive | GI50 [29]: > 50 µM | pKi [30]: 6.87 | GI50 [31]: 17.6 µM | inhibition [32]: inactive | inhibition [33]: inactive | inhibition [34]: inactive

SMILES: O=C1NCCC12CCN(c1c(Cl)cncc1-c1csc3ccccc13)CC2
GI50 [1]: 0.35 µM | pKi [2]: 7.68

SMILES: Cn1c(-c2cncc(Cl)c2N2CCC3(CCNC3=O)CC2)cc2ccccc21
GI50 [1]: 10.1 µM | pKi [2]: 7.10

SMILES: O=C1NCCC12CCN(c1c(Cl)cncc1-c1cccc3cccnc13)CC2
GI50 [1]: 9.15 µM | pKi [2]: 6.94
